ChEMBL document CHEMBL3046103, “Antifungal synergistic effect of scopoletin, a hydroxycoumarin isolated from Melia azedarach L. fruits” (J Agric Food Chem, 2005)

How the values were obtained:
Fusarium verticillioides [1] = assay: Antifungal activity against Fusarium verticillioides assessed as growth inhibition by broth microdilution method
Fusarium incarnatum [2] = assay: Antifungal activity against Fusarium incarnatum assessed as growth inhibition by broth microdilution method; format: functional, organism-based
Fusarium [3] = assay: Antifungal activity against Fusarium fusiformis assessed as growth inhibition by broth microdilution method; format: functional, organism-based
Fusarium incarnatum [4] = assay: Antifungal activity against Fusarium incarnatum assessed as growth inhibition at 1 mg/mL by broth microdilution method; format: functional; conditions: read-out: GI
Fusarium verticillioides [5] = assay: Antifungal activity against Fusarium verticillioides assessed as growth inhibition by broth microdilution method; format: functional, organism-based
Summary of the method: (§1)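 F. verticillioides strain M-7075, a maize isolate, was kept as a monosporic culture on V8 juice medium. Four-day-old spores were suspended at 10^5 spores/mL in glucose-mineral salts medium. Compound in filter-sterilized DMSO (final ≤2-4%) was tested at 0.10–1.70 mg/mL, in duplicate, alongside DMSO and untreated controls. Germination relative to control mycelial growth (100%) was scored visually by inverted microscope. MIC was the lowest concentration giving complete inhibition, and IC50 came from probit analysis.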

Fusarium [6] = assay: Antifungal activity against Fusarium fusiformis assessed as growth inhibition at 1 mg/mL by broth microdilution method; format: functional
Fusarium verticillioides [7] = assay: Antifungal activity against Fusarium verticillioides assessed as growth inhibition at 1 mg/mL by broth microdilution method; format: functional
Summary of the method: as §1

SMILES: COc1cc(C2OCC3C(c4ccc(O)c(OC)c4)OCC23)ccc1O (racemic) [(+/-)-PINORESINOL]
- MIC (Fusarium verticillioides [1]): 1000 µg/mL

SMILES: COc1cc(/C=C/C=O)ccc1O [CONIFERYL ALDEHYDE]
- MIC (Fusarium verticillioides [1]): 400 µg/mL

SMILES: COc1cc2ccc(=O)oc2cc1O [SCOPOLETIN]
- IC50 (Fusarium incarnatum [2]): 470 µg/mL
- IC50 (Fusarium [3]): 820 µg/mL
- inhibition of growth at 1000 µg/mL (Fusarium incarnatum [4]): 66.2%
- IC50 (Fusarium verticillioides [5]): 730 µg/mL
- MIC (Fusarium verticillioides [5]): 1500 µg/mL
- inhibition at 1000 µg/mL (Fusarium [6]): 51.8%
- inhibition at 1000 µg/mL (Fusarium verticillioides [7]): 90%

SMILES: COc1cc(C=O)ccc1O [VANILLIN]
- MIC (Fusarium verticillioides [1]): 600 µg/mL
